The list is not random: actives were taken first. Their share in the collection is about 1.7%.
CHRM5 antagonist: human M5 muscarinic receptor antagonists, primary screen, CHO cells, Fluo-8 calcium fluorescence. Muscarinic acetylcholine receptor M5 (Homo sapiens), P08912. CHO-hM5 cells, ACh EC80. inhibition, % at 3 µM. actives 0.59% (n = 360,000);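 active = inhibition above a per-plate cutoff, the mean of that plate's test compounds plus 3 SD, cut at about 27% in these data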
Target sequence (P08912 whole entry, looked up): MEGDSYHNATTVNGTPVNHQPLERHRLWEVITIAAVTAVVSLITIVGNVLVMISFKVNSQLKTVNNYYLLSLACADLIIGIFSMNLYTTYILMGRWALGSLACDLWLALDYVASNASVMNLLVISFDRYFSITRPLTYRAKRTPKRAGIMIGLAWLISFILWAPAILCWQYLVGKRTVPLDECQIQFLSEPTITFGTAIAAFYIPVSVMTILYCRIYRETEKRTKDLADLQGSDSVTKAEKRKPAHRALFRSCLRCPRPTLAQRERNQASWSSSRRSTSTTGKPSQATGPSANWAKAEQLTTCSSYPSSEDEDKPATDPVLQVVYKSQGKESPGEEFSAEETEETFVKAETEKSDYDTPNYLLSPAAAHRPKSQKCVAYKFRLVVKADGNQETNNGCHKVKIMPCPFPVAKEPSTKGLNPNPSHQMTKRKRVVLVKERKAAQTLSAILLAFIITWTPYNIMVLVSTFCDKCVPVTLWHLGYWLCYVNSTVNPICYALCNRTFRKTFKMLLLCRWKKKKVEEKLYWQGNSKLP
CHO-K1 Ca antag: nonselective inhibitor or artifact in parental CHO-K1 cells; ATP-induced calcium, Fluo-8 fluorescence; inhibition, % at 3 µM; actives 0.6% (n = 360,000); AID 602250;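 active = inhibition above a per-plate cutoff, the plate's mean sample inhibition plus 3 SD, cut at about 24% in these data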
M5 ag: human M5 muscarinic receptor agonists, primary screen, CHO-K1 cells, Fluo-8 calcium fluorescence; Muscarinic acetylcholine receptor M5 (Homo sapiens), P08912; CHO-K1 hM5 cells; 0% DMSO wells, 100% maximal acetylcholine response; activation, % at 3 µM; actives 0.19% (n = 360,000); AID 624037, 2012;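 active = activation above the run's mean over test compounds plus 3 SD, cut at about 23% in these data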;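 also: signal is peak over basal fluorescence ratio across the kinetic read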
CHO-K1 Ca ag: counter-screen for M1 agonists: effect in parental CHO-K1 cells; AID 602248, 2012; actives 0.48% (n = 360,000); activation, % at 3 µM; Fluo-8 calcium fluorescence; scaled to maximal ATP response, vehicle zero; in the data active = activation above about 15%;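 also: untransfected CHO-K1 host cells lacking M1 receptor as counterscreen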
CHO-K1 Ca PAM: nonselective calcium activators in parental CHO-K1 cells, primary screen, counter-screen for M1 PAM project, cell-based, Fluo-8 calcium fluorescence, full deck, 1536-well; ATP EC20; 0% at ATP EC20, 100% at ATP max; activation, % at 3 µM; actives 0.02% (n = 360,000);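 active = activation above the run cutoff, the mean activation of all test compounds plus 3 SD, cut at about 40% in these data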;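 also: peak over basal fluorescence ratio in a 140 s read after ATP addition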
CHRM5 PAM: human M5 muscarinic receptor positive allosteric modulators, primary screen, CHO-K1 cells, Fluo-8 calcium fluorescence; Muscarinic acetylcholine receptor M5 (Homo sapiens), P08912; CHO-K1 hM5, ACh EC20 PAM; 0% = ACh EC20, 100% = ACh EC100; activation, % at 3 µM; actives 0.3% (n = 360,000);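 active = activation above the run cutoff, the mean activation of all test compounds plus 3 SD, cut at about 18% in these data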
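system = human M5 receptor in CHO-K1 cells | compound = one concentration, 3 µM final (nominal) | schedule = Post-acetylcholine fluorescence recording 140 s | signal = Fluo-8 calcium dye fluorescence, kinetic read | benchmarks = low control EC20 acetylcholine (0%), high control EC100 acetylcholine (100%) | repeats = singlicate, one well per test compound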
Of the large screens only hits and unclear results are named; the others gave an inactive call.

CC(C)(C)C(=O)/C=c1\[nH]c(=O)/c(=C\c2ccc(C#N)cc2)s1	CHO-K1 Ca antag 25.3
CCOC(=O)c1c(C)n(C)c2cc(Br)c(C)cc12	none
COc1ccccc1C(=O)Oc1ccc2ccc(=O)oc2c1	none
CSc1ncccc1C(=O)OCC(=O)NC1CCS(=O)(=O)C1 (stereo unspecified)	CHO-K1 Ca ag 16.4
CCOc1ccc(S(=O)(=O)Nc2cccc(C(=O)N(C)CC(=O)Nc3ccc(OC)cc3)c2)cc1	none
O=C(O)c1ccccc1C(=O)Nc1cccc([N+](=O)[O-])c1	none
Cn1nccc1C(=O)c1ccc(Cl)cc1	CHO-K1 Ca antag 24
CC1(N2CCOCC2)CC2(O)C(=[N+]1[O-])CCc1c2no[n+]1[O-] (stereo unspecified)	none
c1ccc(-c2cncnc2)cc1	CHRM5 PAM 20
O=C(O)CSC1c2ccccc2C(=O)N1c1ccccc1 (stereo unspecified)	CHRM5 PAM 37
CCc1nc(OCC(=O)c2ccccc2)c(C#N)c2c1COC(C)(C)C2	CHO-K1 Ca antag 25
CCCOc1cccc(C(=O)NCCNC(=O)c2ccccn2)c1	none
CCOC(=O)C1(CC2CCCCO2)CCN(Cc2cc3ccccc3[nH]2)CC1 (stereo unspecified)	CHRM5 antagonist 34, M5 ag 62, CHO-K1 Ca ag 57
O=C1CCCN2N=C(SCC(=O)Nc3cccc(Cl)c3)SC2=N1	CHO-K1 Ca ag 16
Cc1cc(C(O)c2ncc(-c3cccc4ccccc34)[nH]2)ccc1F (stereo unspecified)	CHO-K1 Ca antag 24
COC(=O)/C=C1\OCc2cc(C)ccc21	none (no result: CHO-K1 Ca antag, CHO-K1 Ca ag, CHO-K1 Ca PAM)
COC(=O)C1=C(C)N(Cc2ccccc2)C(=NCc2ccccc2)N[C@H]1c1cccc(C(F)(F)F)c1	CHO-K1 Ca ag 21
CCC(=O)N1CCc2cc(Br)cc(S(=O)(=O)NCC3CCCO3)c21 (stereo unspecified)	none
CN1/C(=C/C(=O)COC(=O)CN2C(=O)C3CC=CCC3C2=O)C(C)(C)c2ccccc21 (stereo unspecified)	none
Cc1cccc(C(=O)NNC(=S)NC(=O)c2ccccc2)c1	CHO-K1 Ca antag 35, M5 ag 57, CHO-K1 Ca ag 100
Cc1ccc2cc(CN(Cc3cccs3)Cc3nnnn3CC3CCCO3)c(=O)[nH]c2c1C (stereo unspecified)	CHO-K1 Ca antag 24
CN(C)c1ccc(NC2=C(Cl)C(=O)c3ccccc3C2=O)cc1	CHRM5 antagonist 34
COc1ccccc1N1CCN(C(=O)c2cn(Cc3ccccc3)nc2-c2cccnc2)CC1	M5 ag 29
CCOC(=O)c1c(C)n(C)c2cc(-c3ccc(C)cc3)c(O)cc12	CHO-K1 Ca antag 28
O=C(O)c1ccccc1/C=N/NC(=S)NCc1ccccc1	CHRM5 antagonist 32, CHRM5 PAM 34
COC(=O)c1sccc1S(=O)(=O)Nc1ccc(C(O)(C(F)(F)F)C(F)(F)F)cc1	M5 ag 69.2, CHO-K1 Ca ag 60.6
CCOC(=O)C1=C(O)/C(=C\c2cccs2)N=C1C	none
Nc1cc(S(=O)(=O)Nc2ccc(Cl)cc2)ccc1N1CCOCC1	none
CC(C)N(CC#CCC(O)(c1ccccc1)C1CCCC1)CCO (stereo unspecified)	CHRM5 antagonist 47
Cc1ccc(NNC(=O)C(O)(c2cccc(C(F)(F)F)c2)c2cccc(C(F)(F)F)c2)cc1	none
CSc1ncccc1C(=O)OCC(=O)NC1CCC(C)CC1 (stereo unspecified)	none
Oc1ccc(Cl)cc1C=Nc1ccc2c3c(cccc13)CC2	CHRM5 antagonist 35, CHO-K1 Ca antag 32, M5 ag 53, CHO-K1 Ca ag 44
CN(C)CC#CCC(O)(c1ccccc1)c1ccccc1	none
CC(C)(C)c1cn(-c2ccccc2)c(=S)[nH]1	none
CN(CCOc1ccc(Cl)cc1)C(=O)c1cc(-c2ccco2)nc2ccccc12	CHRM5 antagonist 28, CHO-K1 Ca antag 24
Cc1cccc(C)c1Nc1n[nH]c(=S)s1	none
Cc1ccccc1N(CC(=O)NCc1ccco1)C(=O)CCC(=O)Nc1nccs1	none
COc1cc(/C=C/C(=O)OCC(=O)N2CCCC2)cc(OC)c1OC	none
Cc1ccnc(SCc2cc(=O)c(OC(=O)c3ccc(Br)o3)co2)n1	CHRM5 PAM 34
CSc1ccc(CN(C)C(=O)C(c2ccccc2)c2ccccc2)cc1	none
CCOC(=O)c1csc(NC(=O)c2ccc(S(=O)(=O)N(CC)CC)cc2)n1	CHO-K1 Ca ag 15.3
CCCCn1c(NCCN(C)C)nc2c1c(=O)[nH]c(=O)n2C	CHRM5 PAM 22.1
Nc1c(C(=O)C2CC2)sc2nc(-c3ccccc3)cc(C(F)(F)F)c12	CHO-K1 Ca antag 75, CHO-K1 Ca ag 109, CHRM5 PAM 20
Cc1nc(OCC(=O)c2ccc(Cl)cc2)c(C#N)c2c1COC(C)(C)C2	none
C1=C(CCNc2ncnc3c2[nH]c2ccccc23)CCCC1	CHRM5 antagonist 32, CHO-K1 Ca antag 29, CHO-K1 Ca ag 15
CCC(=O)c1ccc(OCC(O)Cn2cnc3ccccc32)cc1 (stereo unspecified)	none
O=C(CSc1nc(Nc2ccccc2)nc(N2CCOCC2)n1)Nc1ccc([N+](=O)[O-])cc1	none
c1ncn(C23CC4CC(CC(C4)C2)C3)n1	CHRM5 PAM 20.7
Cc1ccc(C(=O)NC(=S)NNC(=O)c2ccccc2O)cc1	none
Cc1ccc(NS(=O)(=O)c2cc(Br)cnc2N)cc1C	CHRM5 antagonist 100
O=C(Nc1ccc(Br)c(Cl)c1)c1ccco1	none
COc1ccc(CCNS(=O)(=O)c2ccc3c(c2)NC(=O)CCS3)cc1OC	CHRM5 PAM 20
CCC(=O)N1CCc2cc(Br)cc(S(=O)(=O)CCC(=O)NCC3CCCO3)c21 (stereo unspecified)	CHRM5 PAM 18.8
COc1ccc(N2C(=O)CC(N(Cc3ccc(S(N)(=O)=O)cc3)C(C)=O)C2=O)cc1 (stereo unspecified)	none
Cc1nc(N)c(C#N)c(-c2cccnc2)c1C	CHRM5 PAM 26
COc1ccccc1C(=O)Oc1ccc(C(C)(C)C)cc1	CHRM5 PAM 26.0
Cc1ccnc2nc(C(=O)OCCOc3cccc(Br)c3)nn12	CHO-K1 Ca antag 26
